Source: ChEMBL document CHEMBL3244396, “Synthesis and antileukemic activity of 5-substituted 2,3-dihydro-6,7-bis(hydroxymethyl)-1H-pyrrolizine diesters” (J Med Chem, 1977)
Values after ≈ are worked out from the molar mass of the structure shown.

How the values were obtained:
L1210 [1] = assay: Antileukemic activity against mouse L1210 cells allografted in female BDF1 mouse assessed as host mean survival time at 200 mg/kg, ip administered daily for 9 days as Klucel suspension starting 24 hrs after tumor inoculation relative to control; assay type: functional; settings: route intraperitoneal
How it was run: (§1)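 L1210 leukemia given as an ascitic fluid cell inoculum, ip, to mice of the strain and sex in each line. Test material was given ip for nine daily doses starting 24 h after inoculation, in a Klucel (hydroxypropylcellulose) suspension. Read-out is mean survival time as %T/C versus controls, with >125 taken as significant.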

Mus musculus [2] = assay: Toxicity in female CDF1 mouse allografted with mouse P388 cells assessed as animal survival at 200 mg/kg, ip administered daily for 9 days as Klucel suspension starting 24 hrs after tumor inoculation; assay type: organism-based; design: dose 200 mg/kg, route intraperitoneal; settings: in vivo
How it was run: (§2)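 P-388 leukemia ascitic fluid inoculated ip. Compound given ip as a suspension in Klucel (hydroxypropylcellulose), once daily for nine doses beginning 24 h post-inoculation. Acute toxicity assessed as toxicity-day survivors per group. Survival was followed up to 30 days, with 30-day survival counted as "cure". Follows NCI screening protocols.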

L1210 [3] = assay: Antileukemic activity against mouse L1210 cells allografted in female BDF1 mouse assessed as change in body weight at 100 mg/kg, ip administered daily for 9 days as Klucel suspension starting 24 hrs after tumor inoculation; assay type: functional; settings: route intraperitoneal
How it was run: (§3)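 Ascitic fluid carrying L1210 cells was inoculated ip. Compound was given ip as a Klucel (hydroxypropylcellulose) suspension in nine daily doses, starting 24 h after inoculation. Body-weight difference (treated minus control) was recorded on day 5. Survival was scored as %T/C of mean survival time.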

P388 [4] = assay: Antitumor activity against mouse P388 cells allografted in female CDF1 mouse assessed as disease cures by measuring 30-days host survival at 100 mg/kg, ip administered daily for 9 days as Klucel suspension starting 24 hrs after tumor inoculation relative to control; assay type: functional; settings: route intraperitoneal
How it was run: (§4)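 P388 leukemia given as an ascitic fluid cell inoculum, ip, to mice of the strain and sex in each line. Nine daily ip doses were given in a Klucel (hydroxypropylcellulose) suspension, starting 24 h after inoculation. Read-out is median survival time as %T/C, with >125 taken as significant; a "cure" means 30-day survival.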

Mus musculus [5] = assay: Toxicity in female CDF1 mouse allografted with mouse P388 cells assessed as animal survival at 50 mg/kg, ip administered daily for 9 days as Klucel suspension starting 24 hrs after tumor inoculation; assay type: organism-based; design: dose 50 mg/kg, route intraperitoneal; settings: in vivo; how it was run: as §2
P388 [6] = assay: Antitumor activity against mouse P388 cells allografted in female CDF1 mouse assessed as disease cures by measuring 30-days host survival at 200 mg/kg, ip administered daily for 9 days as Klucel suspension starting 24 hrs after tumor inoculation relative to control; assay type: functional; settings: route intraperitoneal; how it was run: as §4
Mus musculus [7] = assay: Toxicity in female BDF1 mouse allografted with mouse L1210 cells assessed as animal survival at 200 mg/kg, ip administered daily for 9 days as Klucel suspension starting 24 hrs after tumor inoculation measured on fifth day; assay type: organism-based; design: dose 200 mg/kg, route intraperitoneal; settings: in vivo
How it was run: (§5)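 L1210 leukemia passaged as ascitic fluid and inoculated ip. Test agent given ip as a Klucel (hydroxypropylcellulose) suspension, nine daily doses starting 24 h after tumor inoculation. Acute toxicity read as toxicity-day survivors per group (out of 6), recorded on day 5. Animal weight difference T − C was also recorded. Follows NCI screening protocols.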

Mus musculus [8] = assay: Toxicity in female BDF1 mouse allografted with mouse L1210 cells assessed as animal survival at 50 mg/kg, ip administered daily for 9 days as Klucel suspension starting 24 hrs after tumor inoculation measured on fifth day; assay type: organism-based; design: dose 50 mg/kg, route intraperitoneal; settings: in vivo; how it was run: as §5
Mus musculus [9] = assay: Toxicity in female CDF1 mouse allografted with mouse P388 cells assessed as animal survival at 100 mg/kg, ip administered daily for 9 days as Klucel suspension starting 24 hrs after tumor inoculation; assay type: organism-based; design: dose 100 mg/kg, route intraperitoneal; settings: in vivo; how it was run: as §2
Mus musculus [10] = assay: Toxicity in female BDF1 mouse allografted with mouse L1210 cells assessed as animal survival at 100 mg/kg, ip administered daily for 9 days as Klucel suspension starting 24 hrs after tumor inoculation measured on fifth day; assay type: organism-based; design: dose 100 mg/kg, route intraperitoneal; settings: in vivo
How it was run: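 Female BDF1 mice bearing ip ascitic L1210 inoculum got nine daily ip doses in a Klucel suspension, starting 24 h after tumor inoculation. Toxicity was scored as toxicity-day survivors out of the group, recorded on the fifth day. Animal weight difference (T − C) was also tabulated.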

[11] = Cytotoxicity against human 9KB cells treated as ethanol solution; assay type: functional; settings: read-out: ED50 (the source's name)
How it was run: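 Compound applied as an ethanol solution; activity read out as ED50 under the general screening protocol.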

L1210 [12] = assay: Antileukemic activity against mouse L1210 cells allografted in female BDF1 mouse assessed as host mean survival time at 50 mg/kg, ip administered daily for 9 days as Klucel suspension starting 24 hrs after tumor inoculation relative to control; assay type: functional; settings: route intraperitoneal; how it was run: as §1
L1210 [13] = assay: Antileukemic activity against mouse L1210 cells allografted in female BDF1 mouse assessed as host mean survival time at 100 mg/kg, ip administered daily for 9 days as Klucel suspension starting 24 hrs after tumor inoculation relative to control; assay type: functional; settings: route intraperitoneal; how it was run: as §1
L1210 [14] = assay: Antileukemic activity against mouse L1210 cells allografted in female BDF1 mouse assessed as change in body weight at 200 mg/kg, ip administered daily for 9 days as Klucel suspension starting 24 hrs after tumor inoculation; assay type: functional; settings: route intraperitoneal; how it was run: as §3
P388 [15] = assay: Antitumor activity against mouse P388 cells allografted in female CDF1 mouse assessed as change in body weight at 50 mg/kg, ip administered daily for 9 days as Klucel suspension starting 24 hrs after tumor inoculation; assay type: functional; settings: route intraperitoneal
How it was run: (§6)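 Ascitic fluid carrying P388 cells was inoculated ip. Compound was given ip in nine daily doses, starting 24 h after inoculation, in Klucel (hydroxypropylcellulose) suspension or in saline with Tween-80. Body-weight difference (treated minus control) was recorded on day 5. Survival was scored as %T/C of median survival time, and 30-day survival counted as cure.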

P388 [16] = assay: Antitumor activity against mouse P388 cells allografted in female CDF1 mouse assessed as change in body weight at 100 mg/kg, ip administered daily for 9 days as Klucel suspension starting 24 hrs after tumor inoculation; assay type: functional; settings: route intraperitoneal; how it was run: as §6
P388 [17] = assay: Antitumor activity against mouse P388 cells allografted in female CDF1 mouse assessed as change in body weight at 200 mg/kg, ip administered daily for 9 days as Klucel suspension starting 24 hrs after tumor inoculation; assay type: functional; settings: route intraperitoneal; how it was run: as §6
L1210 [18] = assay: Antileukemic activity against mouse L1210 cells allografted in female BDF1 mouse assessed as change in body weight at 50 mg/kg, ip administered daily for 9 days as Klucel suspension starting 24 hrs after tumor inoculation; assay type: functional; settings: route intraperitoneal; how it was run: as §3
P388 [19] = assay: Antitumor activity against mouse P388 cells allografted in female CDF1 mouse assessed as disease cures by measuring 30-days host survival at 50 mg/kg, ip administered daily for 9 days as Klucel suspension starting 24 hrs after tumor inoculation relative to control; assay type: functional; settings: route intraperitoneal; how it was run: as §4

SMILES | T/C (L1210 [1]) [%] | Activity (Mus musculus [2]) | Activity (L1210 [3]) [g] | T/C (P388 [4]) [%] | Activity (Mus musculus [5]) | T/C (P388 [6]) [%] | Activity (Mus musculus [7]) | Activity (Mus musculus [8]) | Activity (Mus musculus [9]) | Activity (Mus musculus [10]) | EC50 [11] [µg/mL] | T/C (L1210 [12]) [%] | T/C (L1210 [13]) [%] | Activity (L1210 [14]) [g] | Activity (P388 [15]) [g] | Activity (P388 [16]) [g] | Activity (P388 [17]) [g] | Activity (L1210 [18]) [g] | T/C (P388 [19]) [%]
CC(=O)OCc1c(COC(C)=O)c(C(F)(F)F)n2c1CCC2 | 98 | Non-toxic | -0.6 | 93 | Non-toxic | 104 | Non-toxic | Non-toxic | Non-toxic | Non-toxic | 2.4 (≈ 7.52 µM) | 107 | 100 | -0.8 | 2.1 | 1.8 | 1.1 | -1 | 90
OCc1c(CO)c(C(F)(F)F)n2c1CCC2 |  |  | -1.1 | 104 | Non-toxic | 108 | Toxic | Non-toxic |  | Non-toxic | 25 (≈ 106 µM) | 107 | 104 | -2.8 | 2.1 | 0.6 | 1.1 | -0.3 | 104
CNC(=O)OCc1c(COC(=O)NC)c(-c2ccccc2)n2c1CCC2 | 110 | Non-toxic | -1.5 | 124 | Non-toxic | 59 | Non-toxic | Non-toxic | Non-toxic | Non-toxic | 22 (≈ 61.6 µM) | 104 | 104 | -3.1 | -2.1 | -1.8 | -3.5 | -2.6 | 124
